The record followed here is publication PMC3677025 (Pharmacological research : the official journal of the …, 2012).

Molecules are shown by their SMILES. Where “and” joins values, the source holds several entries; their conditions need not be identical. Equal values may be shown once. A value given as a limit tells only on which side of the number the result lay.

One assay addresses EphB6. Put plainly: ELISA, ephrin-B2 AP binding to immobilized EphB6 Fc. The note with it: read-out: IC50, inhibition of ephrin binding to EphB6. The gist of the method: (§1)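 Eph receptor Fc fusions were immobilized at 1 μg/ml in TBST on protein A-coated wells. Diluted ephrin AP fusion supernatant from transiently transfected HEK293 cells was added for 2 h with or without test compound; for IC50 it was at approximately 0.01 nM. Bound AP was read with p-nitrophenylphosphate, minus Fc-only background. IC50 came from a variable-slope log(inhibitor)–response fit, bottom constrained to 0.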

Assay [1] deals with EphA2 (Mus musculus, UniProt Q03145). Put plainly: ELISA, ephrin-A5 AP binding to immobilized EphA2 Fc. The note with it: read-out: IC50 ± SE EphA2 ephrin-A5.
Assay [2] concerns the target T1, EphA4 (Mus musculus, UniProt Q03137). In words: ELISA, ephrin-A5 AP binding to immobilized EphA4 Fc. The method in brief: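 Mouse EphA4 Fc was captured at 1 μg/ml on protein A wells. Ephrin-A5 AP (~0.01 nM for IC50) from HEK293 supernatant was added with test compound for 2 h in TBST and read with p-nitrophenylphosphate, minus Fc-only background. For reversibility, compound was incubated 2 h, washed 30 min, then ephrin-A5 AP added for 1 h. For mode of inhibition, ephrin-A5 AP was titrated per compound concentration and fitted one-site; Ki came from KD/Bmax versus inhibitor regression.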

For assay [3], the target named is T2, EphA2 (Homo sapiens, UniProt P29317). Put plainly: Ephrin-A1 Fc-induced EphA2 phosphorylation in HUVECs. The note with it: at 50 μM. It is filed as cell-based. The gist of the method:
(§2)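 HUVECs were serum-starved 1–2 h and preincubated 15 min with 50 μM test compound (DMSO ≤0.4% final). They were then stimulated 20 min with 0.25 μg/mL ephrin-A1 Fc plus 1.5 μg/mL ephrin-B2 Fc (preclustered with 3-fold anti-Fc), or Fc, with compound present. Lysates were made in modified RIPA with NaF and pervanadate. EphA2 (1 μg antibody) and EphB4 (20 μg antibody) immunoprecipitates were immunoblotted for phosphotyrosine; lysates were probed for receptors and β-actin.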

The test system of another assay is EphA7. In words: ELISA, ephrin-A5 AP binding to immobilized EphA7 Fc.
For a further assay, the target named is EphA3. In words: ELISA, ephrin-A5 AP binding to immobilized EphA3 Fc. The note with it: read-out: IC50, inhibition of ephrin binding to EphA3. The method in brief: as §1
Assay [4] has as its target T2, EphA2. In words: Ephrin-A1 Fc-induced EphA2 tyrosine phosphorylation in PC3 cells. It is filed as cell-based. The note with it: read-out: IC50, EphA2 tyrosine phosphorylation, 0.25 μg/mL ephrin-A1 Fc, ELISA. The gist of the method: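 PC3 cells were serum-starved 1 h, given test compound (final DMSO ≤0.4%) for 15 min, then ephrin-A1 Fc for 20 min with compound still present. Lysis was in modified RIPA with NaF and pervanadate. Lysates were split for phospho and total EphA2 ELISA: anti-EphA2 extracellular capture, anti-phosphotyrosine or anti-cytoplasmic EphA2 detection, ABTS read at A405. IC50 was fitted to values normalized to ephrin-only cells.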

The target in another assay is T3, EphB4 (Homo sapiens, UniProt P54760).
T3 sequence (P54760 16-987): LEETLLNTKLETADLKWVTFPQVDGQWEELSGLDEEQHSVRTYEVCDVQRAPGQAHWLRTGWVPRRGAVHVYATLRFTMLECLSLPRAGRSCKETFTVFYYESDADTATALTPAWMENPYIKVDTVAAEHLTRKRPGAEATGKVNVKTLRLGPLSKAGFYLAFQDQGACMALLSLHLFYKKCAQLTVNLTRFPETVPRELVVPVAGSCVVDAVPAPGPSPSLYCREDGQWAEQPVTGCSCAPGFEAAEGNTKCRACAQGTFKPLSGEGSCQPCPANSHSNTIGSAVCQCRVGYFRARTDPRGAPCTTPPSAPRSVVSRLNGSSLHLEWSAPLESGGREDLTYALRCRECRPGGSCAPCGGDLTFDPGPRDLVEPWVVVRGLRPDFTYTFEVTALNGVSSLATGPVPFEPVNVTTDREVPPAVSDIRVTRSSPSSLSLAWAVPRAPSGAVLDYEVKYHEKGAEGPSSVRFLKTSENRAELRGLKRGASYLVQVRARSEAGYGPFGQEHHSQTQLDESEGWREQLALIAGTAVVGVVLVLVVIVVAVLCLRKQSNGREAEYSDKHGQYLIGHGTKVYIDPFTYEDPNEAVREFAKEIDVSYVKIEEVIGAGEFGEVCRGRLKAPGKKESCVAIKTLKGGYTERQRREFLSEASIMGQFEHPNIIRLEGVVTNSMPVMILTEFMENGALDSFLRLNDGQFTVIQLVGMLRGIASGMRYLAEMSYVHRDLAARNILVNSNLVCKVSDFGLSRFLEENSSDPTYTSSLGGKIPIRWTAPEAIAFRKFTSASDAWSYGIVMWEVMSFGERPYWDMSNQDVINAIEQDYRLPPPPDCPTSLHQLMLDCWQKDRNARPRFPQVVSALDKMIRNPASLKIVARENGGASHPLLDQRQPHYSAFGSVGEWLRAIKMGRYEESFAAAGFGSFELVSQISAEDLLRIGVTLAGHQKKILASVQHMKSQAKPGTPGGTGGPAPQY
In words: Ephrin-B2 Fc-induced EphB4 phosphorylation in HUVECs. The assay is classed as cell-based. The note with it: at 50 μM. The method in brief: as §2

In the next assay the test system is EphB1. In words: ELISA, ephrin-B2 AP binding to immobilized EphB1 Fc. The note with it: concentrations up to 200 μM. The method in brief:
as §1

Assay [5] has as its target T1, EphA4. In words: EphA4 AP binding to immobilized KYL peptide. The gist of the method:
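Biotinylated KYL peptide (biotin on the lysine of a C-terminal GSGSK linker) was captured on streptavidin-coated wells, with coating in borate buffer pH 8.7. Test compound (10 μM in 1% DMSO for screening; varied concentrations for confirmation) was added with ~0.35 nM mouse EphA4 ectodomain–AP from NIH3T3 supernatant in TBST. Bound AP was read at 405 nm with 1 mg/ml p-nitrophenylphosphate in SEAP buffer pH 9.8, minus AP-only background. Percent inhibition was taken relative to no-compound wells.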

T1 sequence (Q03137 20-547 limits assumed): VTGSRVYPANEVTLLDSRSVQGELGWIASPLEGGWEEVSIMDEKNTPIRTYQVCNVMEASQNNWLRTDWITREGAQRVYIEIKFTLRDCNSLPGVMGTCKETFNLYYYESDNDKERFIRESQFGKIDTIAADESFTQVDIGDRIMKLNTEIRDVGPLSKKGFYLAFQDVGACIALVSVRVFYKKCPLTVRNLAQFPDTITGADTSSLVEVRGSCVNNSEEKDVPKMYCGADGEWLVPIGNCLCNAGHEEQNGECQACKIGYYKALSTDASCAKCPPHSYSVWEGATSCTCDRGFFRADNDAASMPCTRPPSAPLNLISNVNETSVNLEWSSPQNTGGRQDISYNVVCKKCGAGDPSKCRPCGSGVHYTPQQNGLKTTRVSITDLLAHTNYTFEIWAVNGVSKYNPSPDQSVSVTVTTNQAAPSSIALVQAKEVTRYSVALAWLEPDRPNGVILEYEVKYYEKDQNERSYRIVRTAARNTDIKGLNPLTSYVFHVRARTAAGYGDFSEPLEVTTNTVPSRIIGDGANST
T2 sequence (P29317 24-976): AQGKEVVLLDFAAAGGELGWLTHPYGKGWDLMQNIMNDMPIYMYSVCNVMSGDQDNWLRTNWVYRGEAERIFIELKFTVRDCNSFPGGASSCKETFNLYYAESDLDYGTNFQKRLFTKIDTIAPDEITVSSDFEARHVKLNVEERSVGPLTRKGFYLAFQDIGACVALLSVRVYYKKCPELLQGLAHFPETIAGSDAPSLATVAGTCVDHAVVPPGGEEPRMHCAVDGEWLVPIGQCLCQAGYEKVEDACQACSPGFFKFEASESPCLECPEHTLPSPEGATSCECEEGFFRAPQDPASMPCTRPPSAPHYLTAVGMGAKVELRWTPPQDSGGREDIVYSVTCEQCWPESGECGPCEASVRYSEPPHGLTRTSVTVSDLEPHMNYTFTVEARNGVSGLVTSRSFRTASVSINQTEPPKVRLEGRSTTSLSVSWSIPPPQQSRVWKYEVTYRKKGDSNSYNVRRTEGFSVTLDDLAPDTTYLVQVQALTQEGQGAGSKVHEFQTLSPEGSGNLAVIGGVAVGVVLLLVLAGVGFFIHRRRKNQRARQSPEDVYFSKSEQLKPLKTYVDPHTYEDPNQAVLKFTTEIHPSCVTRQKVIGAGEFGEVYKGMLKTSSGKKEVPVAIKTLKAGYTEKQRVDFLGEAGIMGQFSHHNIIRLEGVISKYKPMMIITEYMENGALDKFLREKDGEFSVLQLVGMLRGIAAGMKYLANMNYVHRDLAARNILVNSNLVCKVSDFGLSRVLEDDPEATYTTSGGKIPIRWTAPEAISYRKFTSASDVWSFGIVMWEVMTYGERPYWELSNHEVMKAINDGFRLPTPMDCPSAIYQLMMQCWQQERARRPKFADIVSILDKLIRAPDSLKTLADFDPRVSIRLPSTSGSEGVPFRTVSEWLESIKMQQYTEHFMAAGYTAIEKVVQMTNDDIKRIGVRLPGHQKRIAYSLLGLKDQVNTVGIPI
Chain of EphA2 (Mus musculus, UniProt Q03145) (Q03145 26-538): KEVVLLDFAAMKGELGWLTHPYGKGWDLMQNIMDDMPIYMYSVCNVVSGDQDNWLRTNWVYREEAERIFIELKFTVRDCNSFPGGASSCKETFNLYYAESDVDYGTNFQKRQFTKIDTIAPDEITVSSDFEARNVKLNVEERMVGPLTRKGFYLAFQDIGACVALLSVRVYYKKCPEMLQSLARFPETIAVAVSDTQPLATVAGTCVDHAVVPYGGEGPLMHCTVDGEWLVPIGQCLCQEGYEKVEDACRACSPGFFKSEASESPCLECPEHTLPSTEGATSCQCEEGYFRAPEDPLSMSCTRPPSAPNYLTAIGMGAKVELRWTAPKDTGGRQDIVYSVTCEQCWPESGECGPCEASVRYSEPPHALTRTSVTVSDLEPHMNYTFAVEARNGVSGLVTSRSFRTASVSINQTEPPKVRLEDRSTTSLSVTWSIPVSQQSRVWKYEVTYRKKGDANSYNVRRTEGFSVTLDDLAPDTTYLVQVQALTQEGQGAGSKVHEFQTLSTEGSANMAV

On to `O=C(Oc1cc(O)cc2c1C[C@@H](OC(=O)c1cc(O)c(O)c(O)c1)[C@@H](c1cc(O)c(O)c(O)c1)O2)c1cc(O)c(O)c(O)c1` [epigallocatechin-3,5-digallate], for which the IC50 is below 10 µM at EphB6; 40 ± 3.8 µM on EphA2 [1]; 8 µM at EphA4 [2] (read-out: IC50, inhibition of EphA4-ephrin-A5 binding (text)); below 10 µM at EphA4 [2] (read-out: IC50, inhibition of EphA4-ephrin-A5 binding (text), listed as Epigallocatechin-3,5-digallate); 7.4 ± 1.8 µM at EphA4 [2] (read-out: IC50 ± SE EphA4 ephrin-A5); below 10 µM on EphA3. The IC50 on EphA2 [4] is 90 µM and ~90 µM; at EphA4 [5] (read-out: IC50 ± SE EphA4 KYL), 1.5 ± 0.13 µM. Besides, on EphA4 [2] (compound washed out before adding ephrin-A5 AP), the “reversibility of inhibition of EphA4-ephrin-A5 binding” value is listed as “reversible”. The “mode of inhibition of ephrin-A5 binding to EphA4” value on EphA4 [2] (similar Bmax, increasing KD) was “competitive inhibitors”. The “EphA2 phosphorylation in HUVECs” value at EphA2 [3] is “strongly inhibits”. The “inhibition of ephrin binding to EphA7” value in the assay with EphA7 is reported as “detectably inhibited, but with lower potency”. The “EphB4 phosphorylation in HUVECs” value on EphB4 is “strongly inhibits”. For the same compound, the “inhibition of EphB1-ephrin interaction” value in the assay on EphB1 is “no inhibition”. The “(% Inhib.) EphA4 KYL” value at EphA4 [5] (screen, compounds at 10 μM) turned out to be 58%.
